According to ChEMBL document CHEMBL1153716, “Constrained peptidomimetics reveal detailed geometric requirements of covalent prolyl oligopeptidase inhibitors” (J Med Chem, 2009):
The source made the active and inactive calls. The calls are words filed in the database; no cut-off is given here.

What was measured:
[1] = molecular target: Dipeptidyl peptidase 4 (Homo sapiens) (UniProt P27487); assay: Inhibition of DPP4 in human fibroblast extracts assessed as blockade of Gly-Pro-AMC substrate hydrolysis at 100 uM by fluorimetric assay
Chain of Dipeptidyl peptidase 4 (Homo sapiens) (P27487 whole entry, looked up): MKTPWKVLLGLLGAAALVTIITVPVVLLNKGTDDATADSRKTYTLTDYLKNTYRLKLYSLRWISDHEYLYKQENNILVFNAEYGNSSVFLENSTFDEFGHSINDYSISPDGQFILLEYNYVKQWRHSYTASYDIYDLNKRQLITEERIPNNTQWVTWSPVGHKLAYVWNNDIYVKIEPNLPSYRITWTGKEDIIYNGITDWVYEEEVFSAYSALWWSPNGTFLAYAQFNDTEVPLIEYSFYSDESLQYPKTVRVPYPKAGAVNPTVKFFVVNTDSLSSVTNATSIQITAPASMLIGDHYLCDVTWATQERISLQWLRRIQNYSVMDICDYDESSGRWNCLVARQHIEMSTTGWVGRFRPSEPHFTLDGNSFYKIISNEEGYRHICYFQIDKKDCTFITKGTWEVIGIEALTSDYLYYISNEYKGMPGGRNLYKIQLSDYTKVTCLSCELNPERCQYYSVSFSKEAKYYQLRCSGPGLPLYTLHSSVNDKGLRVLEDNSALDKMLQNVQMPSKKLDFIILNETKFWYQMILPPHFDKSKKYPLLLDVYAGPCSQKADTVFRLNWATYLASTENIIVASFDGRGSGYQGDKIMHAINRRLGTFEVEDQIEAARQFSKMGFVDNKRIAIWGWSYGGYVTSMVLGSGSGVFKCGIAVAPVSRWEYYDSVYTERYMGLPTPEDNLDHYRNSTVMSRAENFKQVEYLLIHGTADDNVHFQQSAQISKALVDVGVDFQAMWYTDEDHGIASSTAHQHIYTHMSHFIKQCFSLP
Method in brief: (§1)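 Confluent human cells (glioblastoma LN18, LN229, LNZ308; brain endothelial HCEC; lung PO03 or skin PG98/5 fibroblasts) grown in DMEM with 4.5 g/L glucose and 10% FCS, then lysed in PBS (pH 7.2-7.4) containing 0.1% Triton X-100. Compound was diluted from methanol stock into water and preincubated 5-10 min at room temperature. Gly-Pro-AMC was then added. Duplicate wells.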

[2] = molecular target: T1, Prolyl endopeptidase (Homo sapiens) (UniProt P48147); assay: Inhibition of prolyl oligopeptidase in human brain derived endothelial cell extracts assessed as blockade of Z-Gly-Pro-AMC substrate hydrolysis at 100 uM by fluorimetric assay; type: cell-free
T1 sequence (whole entry): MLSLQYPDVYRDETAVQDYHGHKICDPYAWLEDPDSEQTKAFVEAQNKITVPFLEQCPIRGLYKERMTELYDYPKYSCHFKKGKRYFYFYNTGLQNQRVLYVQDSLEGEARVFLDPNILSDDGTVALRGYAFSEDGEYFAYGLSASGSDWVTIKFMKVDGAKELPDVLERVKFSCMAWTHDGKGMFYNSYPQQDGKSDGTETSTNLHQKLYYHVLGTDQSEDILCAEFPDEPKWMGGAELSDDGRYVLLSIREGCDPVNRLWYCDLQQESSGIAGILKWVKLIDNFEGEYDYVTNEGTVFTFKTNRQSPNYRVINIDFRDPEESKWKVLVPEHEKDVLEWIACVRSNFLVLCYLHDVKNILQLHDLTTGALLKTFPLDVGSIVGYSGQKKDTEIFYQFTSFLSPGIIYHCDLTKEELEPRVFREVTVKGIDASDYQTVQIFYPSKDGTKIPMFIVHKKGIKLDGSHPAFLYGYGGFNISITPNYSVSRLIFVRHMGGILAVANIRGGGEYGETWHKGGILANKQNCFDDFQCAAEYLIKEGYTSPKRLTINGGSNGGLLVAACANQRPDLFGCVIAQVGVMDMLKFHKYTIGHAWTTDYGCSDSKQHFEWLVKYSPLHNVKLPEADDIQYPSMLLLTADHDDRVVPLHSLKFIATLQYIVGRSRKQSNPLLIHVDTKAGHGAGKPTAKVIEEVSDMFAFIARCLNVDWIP
Method in brief: (§2)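 Confluent human glioblastoma (LN18, LN229, LNZ308), brain endothelial HCEC, or lung PO03 and skin PG98/5 fibroblasts extracted in PBS with 0.1% Triton X-100. Compound was diluted from methanol stock into water and preincubated 5-10 min at room temperature. Z-Gly-Pro-AMC was then added and read by fluorescence. Duplicate wells.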

[3] = molecular target: Dipeptidyl peptidase 4 (Homo sapiens) (UniProt P27487); assay: Inhibition of DPP4 in intact human astrocyte derived cells assessed as blockade of Gly-Pro-AMC substrate hydrolysis at 100 uM by fluorimetric assay
Method in brief: (§3)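 Confluent intact human glioblastoma (LN18, LN229, LNZ308), brain endothelial HCEC, or lung PO03 and skin PG98/5 fibroblast monolayers kept in PBS (pH 7.2-7.4) without detergent. Compound was diluted from methanol stock into water and preincubated 5-10 min at room temperature. Gly-Pro-AMC was then added and hydrolysis read by fluorescence. Duplicate wells.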

[4] = molecular target: Dipeptidyl peptidase 4 (Homo sapiens) (UniProt P27487); assay: Inhibition of DPP4 in intact human brain derived endothelial cells assessed as blockade of Gly-Pro-AMC substrate hydrolysis at 100 uM by fluorimetric assay; type: cell-based; conditions: Endothelial cell; method in brief: as §3
[5] = molecular target: T1, Prolyl endopeptidase (Homo sapiens); assay: Inhibition of prolyl oligopeptidase in human astrocyte derived cell extracts assessed as blockade of Z-Gly-Pro-AMC substrate hydrolysis at 100 uM by fluorimetric assay; method in brief: as §2
[6] = molecular target: T1, Prolyl endopeptidase (Homo sapiens); assay: Inhibition of prolyl oligopeptidase in human fibroblast extracts assessed as blockade of Z-Gly-Pro-AMC substrate hydrolysis at 100 uM by fluorimetric assay; method in brief: as §2
[7] = molecular target: Dipeptidyl peptidase 4 (Homo sapiens) (UniProt P27487); assay: Inhibition of DPP4 in human astrocyte derived cell extracts assessed as blockade of Gly-Pro-AMC substrate hydrolysis at 100 uM by fluorimetric assay; method in brief: as §1
[8] = molecular target: T1, Prolyl endopeptidase (Homo sapiens); assay: Inhibition of prolyl oligopeptidase in intact human fibroblasts assessed as blockade of Z-Gly-Pro-AMC substrate hydrolysis at 100 uM by fluorimetric assay
Method in brief: (§4)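 Intact confluent human glioblastoma (LN18, LN229, LNZ308), brain endothelial HCEC, or lung PO03 and skin PG98/5 fibroblast monolayers in PBS (pH 7.2-7.4), cells grown beforehand in DMEM with 10% FCS. Compound was diluted from methanol stock into water and preincubated 5-10 min at room temperature. Z-Gly-Pro-AMC was then added and read fluorimetrically. Duplicate wells.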

[9] = molecular target: T1, Prolyl endopeptidase (Homo sapiens); assay: Inhibition of prolyl oligopeptidase in intact human brain derived endothelial cells assessed as blockade of Z-Gly-Pro-AMC substrate hydrolysis at 100 uM by fluorimetric assay; type: cell-based; conditions: Endothelial cell; method in brief: as §4
[10] = molecular target: Dipeptidyl peptidase 4 (Homo sapiens) (UniProt P27487); assay: Inhibition of DPP4 in human brain derived endothelial cell extracts assessed as blockade of Gly-Pro-AMC substrate hydrolysis at 100 uM by fluorimetric assay; type: cell-free; method in brief: as §1
[11] = molecular target: T1, Prolyl endopeptidase (Homo sapiens); assay: Inhibition of prolyl oligopeptidase in intact human astrocyte derived cells assessed as blockade of Z-Gly-Pro-AMC substrate hydrolysis at 100 uM by fluorimetric assay; method in brief: as §4
[12] = molecular target: Dipeptidyl peptidase 4 (Homo sapiens) (UniProt P27487); assay: Inhibition of DPP4 in intact human fibroblasts assessed as blockade of Gly-Pro-AMC substrate hydrolysis at 100 uM by fluorimetric assay; method in brief: as §3

## NC(=O)[C@@H]1CS[C@H]2C[C@@H](NC(=O)OCc3ccccc3)C(=O)N21
[1]
  inhibition: inactive
[2]
  inhibition: inactive
[3]
  inhibition: inactive
[4]
  inhibition: inactive
[5]
  inhibition: inactive
[6]
  inhibition: inactive
[7]
  inhibition: inactive
[8]
  inhibition: inactive
[9]
  inhibition: inactive
[10]
  inhibition: inactive
[11]
  inhibition: inactive
[12]
  inhibition: inactive

## N#C[C@@H]1CCCN1
[2]
  inhibition: inactive
[3]
  inhibition: inactive
[4]
  inhibition: inactive
[5]
  inhibition: inactive
[6]
  inhibition: inactive
[7]
  inhibition: inactive
[8]
  inhibition: inactive
[9]
  inhibition: inactive
[10]
  inhibition: inactive
[11]
  inhibition: inactive
[12]
  inhibition: inactive

## N#C[C@@H]1CS[C@H]2C[C@H](NC(=O)OCc3ccccc3)C(=O)N12
[1]
  inhibition: inactive
[2]
  inhibition: > 50%
[3]
  inhibition: inactive
[4]
  inhibition: inactive
[5]
  inhibition: 10%
[6]
  inhibition: 10%
[7]
  inhibition: inactive
[8]
  inhibition: 10%
[9]
  inhibition: 10%
[10]
  inhibition: inactive
[11]
  inhibition: inactive
[12]
  inhibition: inactive

## COC(=O)[C@@H]1CS[C@H]2C[C@@H](NC(=O)OCc3ccccc3)C(=O)N21
[1]
  inhibition: inactive
[2]
  inhibition: inactive
[3]
  inhibition: inactive
[4]
  inhibition: inactive
[5]
  inhibition: inactive
[6]
  inhibition: 10%
[7]
  inhibition: inactive
[8]
  inhibition: 10%
[9]
  inhibition: inactive
[10]
  inhibition: inactive
[11]
  inhibition: inactive
[12]
  inhibition: inactive

## N#C[C@@H]1CCCN1C(=O)OCc1ccccc1
[1]
  inhibition: inactive
[2]
  inhibition: 10%
[3]
  inhibition: inactive
[4]
  inhibition: inactive
[5]
  inhibition: inactive
[6]
  inhibition: inactive
[7]
  inhibition: inactive
[8]
  inhibition: 10%
[9]
  inhibition: inactive
[10]
  inhibition: inactive
[11]
  inhibition: inactive
[12]
  inhibition: inactive

## N#CC1CCCCN1C(=O)CNC(=O)OCc1ccccc1 (racemic)
[1]
  inhibition: inactive
[2]
  inhibition: 10%
[3]
  inhibition: inactive
[4]
  inhibition: inactive
[5]
  inhibition: > 50%
[6]
  inhibition: 10%
[7]
  inhibition: inactive
[8]
  inhibition: inactive
[9]
  inhibition: inactive
[10]
  inhibition: inactive
[11]
  inhibition: 10%
[12]
  inhibition: inactive

## COC(=O)[C@@H]1CS[C@H]2C[C@H](NC(=O)OCc3ccccc3)C(=O)N21
[1]
  inhibition: inactive
[2]
  inhibition: inactive
[3]
  inhibition: inactive
[4]
  inhibition: inactive
[5]
  inhibition: 10%
[6]
  inhibition: 10%
[7]
  inhibition: inactive
[8]
  inhibition: 10%
[9]
  inhibition: inactive
[10]
  inhibition: inactive
[11]
  inhibition: inactive
[12]
  inhibition: inactive

## N#C[C@H]1CS[C@@H]2C[C@@H](NC(=O)OCc3ccccc3)C(=O)N12
[1]
  inhibition: inactive
[2]
  inhibition: > 50%
[3]
  inhibition: inactive
[4]
  inhibition: inactive
[5]
  inhibition: 10%
[6]
  inhibition: 10%
[7]
  inhibition: inactive
[8]
  inhibition: inactive
[9]
  inhibition: 10%
[10]
  inhibition: inactive
[11]
  inhibition: inactive
[12]
  inhibition: inactive

## N#C[C@@H]1CS[C@H]2CC[C@@H](NC(=O)OCc3ccccc3)C(=O)N12
[1]
  inhibition: inactive
[2]
  inhibition: > 50%
[3]
  inhibition: inactive
[4]
  inhibition: inactive
[5]
  inhibition: > 50%
[6]
  inhibition: > 50%
[7]
  inhibition: inactive
[8]
  inhibition: > 50%
[9]
  inhibition: > 50%
[10]
  inhibition: inactive
[11]
  inhibition: > 50%
[12]
  inhibition: inactive

## N#C[C@@H]1CO[C@H]2C[C@@H](NC(=O)OCc3ccccc3)C(=O)N12
[1]
  inhibition: inactive
[2]
  inhibition: inactive
[3]
  inhibition: inactive
[4]
  inhibition: inactive
[5]
  inhibition: inactive
[6]
  inhibition: 10%
[7]
  inhibition: inactive
[8]
  inhibition: 10%
[9]
  inhibition: inactive
[10]
  inhibition: inactive
[11]
  inhibition: inactive
[12]
  inhibition: inactive

## NC(=O)[C@@H]1CS[C@H]2C[C@H](NC(=O)OCc3ccccc3)C(=O)N21
[1]
  inhibition: inactive
[2]
  inhibition: inactive
[3]
  inhibition: inactive
[4]
  inhibition: inactive
[5]
  inhibition: inactive
[6]
  inhibition: inactive
[7]
  inhibition: inactive
[8]
  inhibition: inactive
[9]
  inhibition: inactive
[10]
  inhibition: inactive
[11]
  inhibition: inactive
[12]
  inhibition: inactive

## N#C[C@@H]1CS[C@H]2CC[C@H](NC(=O)OCc3ccccc3)C(=O)N12
[1]
  inhibition: inactive
[2]
  inhibition: > 50%
[3]
  inhibition: inactive
[4]
  inhibition: inactive
[5]
  inhibition: > 50%
[6]
  inhibition: > 50%
[7]
  inhibition: inactive
[8]
  inhibition: > 50%
[9]
  inhibition: 10%
[10]
  inhibition: inactive
[11]
  inhibition: > 50%
[12]
  inhibition: inactive

## C[C@@H](NC(=O)OCc1ccccc1)C(=O)N1CCC[C@H]1C#N
[1]
  inhibition: inactive
[3]
  inhibition: inactive
[4]
  inhibition: inactive
[7]
  inhibition: inactive
[10]
  inhibition: inactive
[12]
  inhibition: inactive

## N#CC1CCSC2CC(NC(=O)OCc3ccccc3)C(=O)N12 (racemic)
[1]
  inhibition: inactive
[2]
  inhibition: inactive
[3]
  inhibition: inactive
[4]
  inhibition: inactive
[5]
  inhibition: inactive
[6]
  inhibition: 10%
[7]
  inhibition: inactive
[8]
  inhibition: inactive
[9]
  inhibition: inactive
[10]
  inhibition: inactive
[11]
  inhibition: inactive
[12]
  inhibition: inactive

## N#C[C@H]1CCCN1C(=O)CNC(=O)OCc1ccccc1
[1]
  inhibition: inactive
[3]
  inhibition: inactive
[4]
  inhibition: inactive
[7]
  inhibition: inactive
[10]
  inhibition: inactive
[12]
  inhibition: inactive

## C[C@H](NC(=O)OCc1ccccc1)C(=O)N1CCC[C@H]1C#N
[1]
  inhibition: inactive
[3]
  inhibition: inactive
[4]
  inhibition: inactive
[7]
  inhibition: inactive
[10]
  inhibition: inactive
[12]
  inhibition: inactive

## N#C[C@@H]1CCCN1C(=O)CNC(=O)OCc1ccccc1
[1]
  inhibition: inactive
[3]
  inhibition: inactive
[4]
  inhibition: inactive
[7]
  inhibition: inactive
[10]
  inhibition: inactive
[12]
  inhibition: inactive
